Experimental data published in ChEMBL document CHEMBL4396890, “Synthesis, Biological Evaluation, Structure-Activity Relationship, and Mechanism of Action Studies of Quinoline-Metronidazole Derivatives Against Experimental Visceral Leishmaniasis” (J Med Chem, 2019).
Active and inactive are the calls of the source. The calls are words filed in the database; no cut-off is given here.

Legend:
[1] = Stability of the compound in simulated intestinal fluid assessed as parent compound remaining measured after 2 hrs by UPLC analysis; assay type: ADME; conditions: read-out: Stability
Summary of the method: (§1)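 Compound incubated 2 h in simulated gastric fluid (pH 1.2) […] or in simulated intestinal fluid (pH 6.5) […]; the percentage of intact compound remaining was reported.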

[2] = Stability in rat liver microsomes assessed as parent compound remaining at 10 ug/ml preincubated for 5 mins followed by NADPH addition measured after 60 mins by UPLC analysis; assay type: ADME, Microsome; conditions: read-out: Stability
Summary of the method: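 Compound incubated with rat liver microsomes and the percentage remaining was followed over time up to 60 min. In vitro half-life and related parameters were derived from a plot of the natural log of percent remaining against incubation time.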

Leishmania donovani [3] = experiment: Antileishmanial activity against Leishmania donovani MHOM/IN/80/Dd8 promastigotes harboring luciferase reporter gene at 100 uM after 48 hrs by Steady-Glo luminescence assay; assay type: functional, organism-based
Summary of the method: (§2)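 Luciferase-expressing L. donovani Dd8 promastigotes were grown at 24 °C in M199 with 10% heat-inactivated FBS and G418 20 μg/mL. They were treated at varied concentrations for 24 and 48 h, and inhibition was read as relative luminescence units versus untreated control. IC50 was from dose–response; screening values are mean ± SD of at least three experiments in duplicate.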

Leishmania donovani [4] = experiment: Antileishmanial activity against Leishmania donovani MHOM/IN/80/Dd8 promastigotes harboring luciferase reporter gene at 50 uM after 48 hrs by Steady-Glo luminescence assay relative to control; assay type: functional; conditions: MHOM/IN/80/Dd8, 48 h; summary of the method: as §2
Leishmania donovani [5] = experiment: Antileishmanial activity against Leishmania donovani MHOM/IN/80/Dd8 amastigotes harboring luciferase reporter gene infected in mouse J774 cells after 48 hrs by Steady-Glo luminescence assay; assay type: functional, organism-based; conditions: for IC50: MHOM/IN/80/Dd8, J774, 48 h
Summary of the method: (§3)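 Infection of J774 macrophages with L. donovani Dd8 promastigotes at a 1:8 cell:parasite ratio. Compounds were diluted 2-fold in RPMI over 3.125–100 μM final and applied for 48 h. Amastigote inhibition was read by luciferase (RLU) or by Giemsa count of amastigotes per 100 macrophages. IC50 was from dose–response; n = 3 independent experiments done in replicate.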

[6] = Stability in rat plasma assessed as parent compound remaining at 10 ug/ml measured after 2 hrs by UPLC analysis; assay type: ADME, cell-free; conditions: read-out: Stability
Leishmania donovani [7] = experiment: Antileishmanial activity against Leishmania donovani MHOM/IN/80/Dd8 promastigotes infected in BALB/c mouse assessed as reduction in parasite load in liver at 50 mg/kg, ip administered once daily for 5 days measured 7 days post dose by giemsa staining-based assay relative to control; assay type: functional; parameters: scale not given: the % may be the effect or the level left
Summary of the method: (§4)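 Hamster-passaged strain was transformed to promastigotes. Stationary-phase cells (2 × 10^7 in 0.2 mL PBS) were injected into the tail vein of BALB/c mice. From day 15 post-infection, mice received compound ip in 8% DMSO in PBS for 5 consecutive days, 5 mice per group. Mice were killed day 7 post-treatment. Liver and spleen burden was read from Giemsa-stained stamp smears as LDU.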

Leishmania donovani [8] = experiment: Antileishmanial activity against Leishmania donovani MHOM/IN/80/Dd8 promastigotes harboring luciferase reporter gene after 48 hrs by Steady-Glo luminescence assay; assay type: functional, organism-based; conditions: for IC50: MHOM/IN/80/Dd8, 48 h; summary of the method: as §2
Leishmania donovani [9] = experiment: Antileishmanial activity against Leishmania donovani MHOM/IN/80/Dd8 promastigotes harboring luciferase reporter gene at 25 uM after 48 hrs by Steady-Glo luminescence assay relative to control; assay type: functional; conditions: MHOM/IN/80/Dd8, 48 h; summary of the method: as §2
[10] = Half life in rat liver microsomes at 10 ug/ml preincubated for 5 mins followed by NADPH addition measured after 60 mins by UPLC analysis; assay type: ADME, Microsome
Summary of the method: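 Compound was incubated with rat liver microsomes, sampling % remaining up to 60 min. In vitro half-life and related parameters came from a plot of ln(% remaining) versus incubation time.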

Leishmania donovani [11] = experiment: Antileishmanial activity against Leishmania donovani MHOM/IN/80/Dd8 amastigotes harboring luciferase reporter gene infected in mouse J774 cells by Giemsa staining-based microscopic assay; assay type: functional, organism-based; conditions: TDE = time-dependent effect; summary of the method: as §3
Leishmania donovani [12] = experiment: Antileishmanial activity against Leishmania donovani MHOM/IN/80/Dd8 amastigotes harboring luciferase reporter gene infected in mouse J774 cells at 100 uM after 48 hrs by Steady-Glo luminescence assay; assay type: functional, organism-based; summary of the method: as §3
Leishmania donovani [13] = experiment: Antileishmanial activity against Leishmania donovani MHOM/IN/80/Dd8 amastigotes harboring luciferase reporter gene infected in mouse J774 cells after 48 hrs by Giemsa staining-based microscopic assay; assay type: functional, organism-based; conditions: for IC50: MHOM/IN/80/Dd8, J774, 48 h; summary of the method: as §3
[14] = Cytotoxicity against African green monkey Vero cells assessed as cell viability up to 100 uM measured after 48 hrs by MTT assay relative to control; assay type: cell-based; conditions: chlorocebus sabaeus, read-out: Activity
Summary of the method: (§5)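 Vero cells and J774 macrophages were exposed to 12.5−400 μM compound for 48 h. Viability was read by MTT. CC50 was derived from the curve. Mean ± SD, n = 3 experiments in replicate.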

Leishmania donovani [15] = experiment: Antileishmanial activity against Leishmania donovani MHOM/IN/80/Dd8 promastigotes harboring luciferase reporter gene after 48 hrs by MTT assay relative to control; assay type: functional
Summary of the method: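 Luciferase-expressing L. donovani Dd8 promastigotes were grown at 24 °C in M199 with 10% heat-inactivated FBS and G418 20 μg/mL. They were exposed to a range of concentrations for 48 h, and viability was read by MTT absorbance as percent of untreated control. IC50 was from dose–response; n = 3 independent experiments done in replicate.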

[16] = Stability of the compound in simulated gastric fluid assessed as parent compound remaining measured after 2 hrs by UPLC analysis; assay type: ADME; conditions: read-out: Stability; summary of the method: as §1
Leishmania donovani [17] = experiment: Antileishmanial activity against Leishmania donovani MHOM/IN/80/Dd8 promastigotes infected in BALB/c mouse assessed as reduction in parasite load in spleen at 200 mg/kg, ip administered once daily for 5 days measured 7 days post dose by giemsa staining-based assay relative to control; assay type: functional; parameters: scale not given: the % may be the effect or the level left; summary of the method: as §4
Leishmania donovani [18] = experiment: Antileishmanial activity against Leishmania donovani MHOM/IN/80/Dd8 amastigotes harboring luciferase reporter gene infected in mouse J774 cells at 50 uM after 48 hrs by Steady-Glo luminescence assay relative to control; assay type: functional; conditions: MHOM/IN/80/Dd8, J774, 48 h; summary of the method: as §3
Leishmania donovani [19] = experiment: Antileishmanial activity against Leishmania donovani MHOM/IN/80/Dd8 amastigotes harboring luciferase reporter gene infected in mouse J774 cells at 50 uM after 48 hrs by Giemsa staining-based microscopic assay relative to control; assay type: functional; conditions: MHOM/IN/80/Dd8, J774, 48 h; summary of the method: as §3
[20] = Toxicity in BALB/c mouse infected with Leishmania donovani MHOM/IN/80/Dd8 promastigotes assessed as death at 12.5 to 200 mg/kg, ip administered once daily for 5 days measured up to 7 days post dose; assay type: organism-based; conditions: in vivo
Summary of the method: (§6)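 BALB/c mice (20 ± 2 g) were infected by tail-vein injection of 2 × 10^7 stationary-phase promastigotes. At day 15 they received ip doses in 8% DMSO/PBS for 5 consecutive days and were killed at day 7 post-treatment. Survival, general health and body weight were monitored; 5 mice per group.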

[21] = Cytotoxicity against mouse J774 cells assessed as cell viability up to 50 uM measured after 48 hrs by MTT assay relative to control; assay type: cell-based; conditions: read-out: Activity; summary of the method: as §5
[22] = Toxicity in BALB/c mouse infected with Leishmania donovani MHOM/IN/80/Dd8 promastigotes assessed as effect on health at 12.5 to 200 mg/kg, ip administered once daily for 5 days measured up to 7 days post dose; assay type: organism-based; conditions: in vivo; summary of the method: as §6
Leishmania donovani [23] = experiment: Antileishmanial activity against Leishmania donovani MHOM/IN/80/Dd8 promastigotes infected in ip dosed BALB/c mouse assessed as reduction in parasite load in liver administered once daily for 5 days measured 7 days post dose by giemsa staining-based assay; assay type: functional, organism-based; summary of the method: as §4

Row | Structure (SMILES) | remaining at 2 h [1] | remaining at 1 h, 10 ug/ml [2] | inhibition (Leishmania donovani [3]) | inhibition at 50 µM (Leishmania donovani [4]) | inhibition (Leishmania donovani [5]) | IC50 (Leishmania donovani [5]) | remaining at 2 h, 10 ug/ml [6] | Activity (Leishmania donovani [7]) | inhibition (Leishmania donovani [8]) | IC50 (Leishmania donovani [8]) | inhibition at 25 µM (Leishmania donovani [9]) | half-life at 10 ug/ml [10] | inhibition (Leishmania donovani [11]) | inhibition (Leishmania donovani [12]) | inhibition (Leishmania donovani [13]) | IC50 (Leishmania donovani [13]) | viability at 48 h [14] | Imax (Leishmania donovani [15]) | remaining at 2 h [16] | Activity (Leishmania donovani [17]) | other results
1 | Cc1cc(-c2ccc(OCCn3c([N+](=O)[O-])cnc3C)cc2)nc2ccccc12 | 43.6% | 76% | Active | 94.4% | Dose-dependent effect | 3.75 µM | 88.5% | >82.3% | Dose-dependent effect | 5.42 µM | 85.8% | 2.5 h | Tde | Active | Dose-dependent effect | 4.06 µM | > 86% | >93% | 83.6% | 82.2% | inhibition at 50 µM (Leishmania donovani [18]): 93.8 to 96%; inhibition at 50 µM (Leishmania donovani [19]): > 93%; Activity [20]: Non-Toxic; viability at 48 h [21]: > 92%; Activity [22]: Non-Toxic; Activity (Leishmania donovani [23]): Dose-dependent effect
2 | Cc1cc(-c2cccc(OCCn3c([N+](=O)[O-])cnc3C)c2)nc2ccccc12 | 11.4% | 72.8% | Active | 94.7% | Dose-dependent effect | 9.81 µM | 68.2% | >50% | Dose-dependent effect | 9.54 µM | 77.8% | 2.18 h | Tde | Active | Dose-dependent effect | 9.09 µM | > 86% | >93% | 84.7% | 54.14% | inhibition at 50 µM (Leishmania donovani [18]): 93.2 to 96%; inhibition at 50 µM (Leishmania donovani [19]): > 93%; Activity [20]: Non-Toxic; viability at 48 h [21]: > 92%; Activity [22]: Non-Toxic; Activity (Leishmania donovani [23]): Dose-dependent effect
